pIC50, pKi: −log10 of the molar value.
How the values were obtained:
Cavia porcellus [1] = organism: Cavia porcellus; assay: Compound was tested for agonistic activity on the electrically stimulated guinea pig ileum (GPI) at 1 uM; type: functional
[2] = target: Kappa-type opioid receptor (Cavia porcellus) (UniProt P41144); assay: Antagonist activity against electrically stimulated guinea pig ileum using ethylketazocine (EK) as kappa opioid receptor agonist; type: functional, tissue-based
Procedure, shortened: (§1)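 Electrically stimulated guinea pig ileum (morphine, μ; ethylketazocine, κ) or mouse vas deferens (DADLE, δ). The test ligand is incubated with the tissue for 15 min, then the agonist curve is run with 100 nM antagonist present. Read-out is the IC50 ratio: agonist IC50 with antagonist divided by the control IC50 in the same preparation. Three or more replicates.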

[3] = target: Mu-type opioid receptor (Cavia porcellus) (UniProt P97266); assay: Antagonist activity against electrically stimulated guinea pig ileum using morphine (M) as mu opioid receptor agonist; type: functional, tissue-based; procedure, shortened: as §1
Chain of Mu-type opioid receptor (Cavia porcellus) (P97266 whole entry): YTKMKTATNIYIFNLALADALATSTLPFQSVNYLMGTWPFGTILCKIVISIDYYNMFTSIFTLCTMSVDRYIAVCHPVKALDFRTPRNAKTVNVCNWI

[4] = target: Delta-type opioid receptor (Mus musculus) (UniProt P32300); assay: Compound was tested for its ability to antagonize the antinociceptive effect of DSLET (delta-2 opioid receptor agonist) in mice; type: functional
Chain of Delta-type opioid receptor (Mus musculus) (P32300 whole entry): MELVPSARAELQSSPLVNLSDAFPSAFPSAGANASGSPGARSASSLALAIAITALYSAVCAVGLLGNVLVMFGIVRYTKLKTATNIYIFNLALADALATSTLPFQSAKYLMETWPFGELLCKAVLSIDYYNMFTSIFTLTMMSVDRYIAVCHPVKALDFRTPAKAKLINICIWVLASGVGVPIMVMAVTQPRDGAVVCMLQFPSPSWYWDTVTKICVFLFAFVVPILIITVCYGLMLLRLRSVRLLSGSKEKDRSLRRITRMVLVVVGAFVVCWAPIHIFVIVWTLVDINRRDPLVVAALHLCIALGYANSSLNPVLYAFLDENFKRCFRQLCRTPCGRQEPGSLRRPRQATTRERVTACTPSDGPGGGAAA
Procedure, shortened: (§2)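 Tail-flick antinociception in ICR mice. Antagonist is given icv at 5 or 10 nmol, timed so its 20 min peak effect falls at the centre of the observation period. Agonists are DPDPE and DSLET icv, and morphine sc. Read-out is the agonist ED50 with antagonist divided by the control ED50, with 95% confidence limits.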

[5] = target: Kappa-type opioid receptor (Mus musculus) (UniProt P33534); assay: Compound was tested for its ability to antagonize the antinociceptive effect of U-69,594 (kappa opioid receptor agonist) in mice; type: functional
Chain of Kappa-type opioid receptor (Mus musculus) (P33534 whole entry): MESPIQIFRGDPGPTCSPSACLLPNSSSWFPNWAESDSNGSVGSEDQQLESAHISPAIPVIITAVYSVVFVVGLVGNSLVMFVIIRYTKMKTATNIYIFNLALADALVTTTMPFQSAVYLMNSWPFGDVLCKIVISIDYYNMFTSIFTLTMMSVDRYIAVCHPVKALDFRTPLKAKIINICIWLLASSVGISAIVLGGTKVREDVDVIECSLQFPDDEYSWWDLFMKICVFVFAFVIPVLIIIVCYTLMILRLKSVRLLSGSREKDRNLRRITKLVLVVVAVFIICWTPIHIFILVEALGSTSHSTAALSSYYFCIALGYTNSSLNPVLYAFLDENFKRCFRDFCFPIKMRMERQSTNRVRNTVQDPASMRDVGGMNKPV

[6] = target: Mu-type opioid receptor (Mus musculus) (UniProt P42866); assay: Compound was tested for its ability to antagonize the antinociceptive effect of morphine (mu opioid receptor agonist) in mice; type: functional; procedure, shortened: as §2
Chain of Mu-type opioid receptor (Mus musculus) (P42866 whole entry): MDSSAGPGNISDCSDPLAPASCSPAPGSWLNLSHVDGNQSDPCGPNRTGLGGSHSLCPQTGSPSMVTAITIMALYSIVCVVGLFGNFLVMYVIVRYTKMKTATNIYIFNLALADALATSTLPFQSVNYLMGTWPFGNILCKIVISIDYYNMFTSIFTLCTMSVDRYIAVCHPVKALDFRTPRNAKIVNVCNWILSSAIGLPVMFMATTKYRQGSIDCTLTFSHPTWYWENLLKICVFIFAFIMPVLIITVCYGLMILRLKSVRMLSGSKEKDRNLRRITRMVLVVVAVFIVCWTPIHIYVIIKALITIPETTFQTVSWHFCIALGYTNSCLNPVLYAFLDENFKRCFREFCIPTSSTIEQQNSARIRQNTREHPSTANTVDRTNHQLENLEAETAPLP

[7] = target: Delta-type opioid receptor (Mus musculus) (UniProt P32300); assay: Compound was tested for its ability to antagonize the antinociceptive effect of DPDPE (delta-1 opioid receptor agonist) in mice; type: functional; procedure, shortened: as §2
Mus musculus [8] = organism: Mus musculus; assay: Compound was tested for agonistic activity on the electrically stimulated mouse vas deferens (MVD) at 1 uM; type: functional
Mus musculus [9] = organism: Mus musculus; assay: Compound was tested for the antagonist activity on the electrically stimulated mouse vas deferens using DADLE as delta opioid receptor agonist; type: functional; procedure, shortened: as §1
[10] = target: Kappa-type opioid receptor (Mus musculus, UniProt P33534); assay: […]; type: functional
Chain of Kappa-type opioid receptor (Mus musculus, UniProt P33534) (P33534 whole entry): as the sequence (P33534 whole entry) above
Procedure, shortened: (§3)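 Competition binding in ICR mouse brain membranes, using a modified Werling procedure. Radioligands are [3H]naltrindole for δ, [3H]DAMGO for μ and [3H]U69593 for κ. Ki values are derived from the competition curves.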

Mu-type opioid receptor [11] = target: Mu-type opioid receptor (Mus musculus, UniProt P42866); assay: […]; type: functional; procedure, shortened: as §3
Chain of Mu-type opioid receptor (Mus musculus, UniProt P42866) (P42866 whole entry): as the sequence (P42866 whole entry) above

[12] = target: Opioid receptors; mu & kappa (Homo sapiens) (UniProt P41145+P35372); assay: Antagonist selectivity ratio measured as delta IC50 to that of mu kappa IC50 values.; type: functional
Chain of Opioid receptors; mu & kappa (Homo sapiens) (P35372 whole entry, looked up): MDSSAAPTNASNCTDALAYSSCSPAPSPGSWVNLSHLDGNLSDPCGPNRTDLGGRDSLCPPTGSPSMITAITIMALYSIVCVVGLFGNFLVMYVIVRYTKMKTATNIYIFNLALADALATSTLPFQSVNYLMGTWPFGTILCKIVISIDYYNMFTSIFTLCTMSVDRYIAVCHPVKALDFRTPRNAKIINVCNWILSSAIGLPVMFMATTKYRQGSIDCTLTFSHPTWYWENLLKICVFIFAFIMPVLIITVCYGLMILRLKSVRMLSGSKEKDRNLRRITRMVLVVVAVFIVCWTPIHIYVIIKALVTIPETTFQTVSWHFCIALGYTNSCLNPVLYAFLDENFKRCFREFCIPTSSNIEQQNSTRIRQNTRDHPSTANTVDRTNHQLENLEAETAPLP
Chain of Opioid receptors; mu & kappa (Homo sapiens) (P41145 whole entry, looked up): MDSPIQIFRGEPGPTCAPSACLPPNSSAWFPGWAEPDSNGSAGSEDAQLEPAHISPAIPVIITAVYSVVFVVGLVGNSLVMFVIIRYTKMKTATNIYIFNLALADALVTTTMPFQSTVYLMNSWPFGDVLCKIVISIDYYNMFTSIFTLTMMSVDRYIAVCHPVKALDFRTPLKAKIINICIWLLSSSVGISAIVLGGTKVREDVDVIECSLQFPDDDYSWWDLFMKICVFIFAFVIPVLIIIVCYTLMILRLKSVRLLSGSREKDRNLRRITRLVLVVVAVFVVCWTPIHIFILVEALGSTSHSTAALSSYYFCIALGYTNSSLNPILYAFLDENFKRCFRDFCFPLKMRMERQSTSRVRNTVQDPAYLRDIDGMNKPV
Procedure, shortened: (§4)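 Derived from the tissue antagonism data. The δ IC50 ratio (DADLE, mouse vas deferens) is divided by the μ (morphine) or κ (ethylketazocine) IC50 ratio from guinea pig ileum, each ratio measured at 100 nM antagonist. An IC50 ratio below unity is set to a minimum of 1 in the calculation.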

[13] = target: Opioid receptors; mu & delta (Homo sapiens) (UniProt P41143+P35372); assay: Antagonist selectivity ratio measured as delta IC50 to that of mu receptor IC50 values.; type: functional; procedure, shortened: as §4
Chain of Opioid receptors; mu & delta (Homo sapiens) (P35372 whole entry, looked up): as the sequence (P35372 whole entry, looked up) above
Chain of Opioid receptors; mu & delta (Homo sapiens) (P41143 whole entry, looked up): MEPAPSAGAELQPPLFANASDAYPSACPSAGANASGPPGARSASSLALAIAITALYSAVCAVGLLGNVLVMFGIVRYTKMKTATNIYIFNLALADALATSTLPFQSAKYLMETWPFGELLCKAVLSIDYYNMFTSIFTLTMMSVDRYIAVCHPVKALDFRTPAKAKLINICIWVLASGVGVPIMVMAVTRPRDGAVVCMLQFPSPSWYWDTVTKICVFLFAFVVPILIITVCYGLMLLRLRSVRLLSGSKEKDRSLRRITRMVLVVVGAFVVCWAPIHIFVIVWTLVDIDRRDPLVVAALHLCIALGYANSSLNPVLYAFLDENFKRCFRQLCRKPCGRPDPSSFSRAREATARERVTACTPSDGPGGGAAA

[14] = target: T1, Delta-type opioid receptor (Mus musculus, UniProt P32300); assay: The compound tested for […] against [3H]- NT1 (Opioid receptor delta 1) opioid receptor; procedure, shortened: as §3
T1 sequence (P32300 whole entry): as the sequence (P32300 whole entry) above

Mus musculus [15] = organism: Mus musculus; assay: Compound was tested for agonistic activity on the electrically stimulated mouse vas deferens (MVD); type: functional, organism-based
[16] = target: Delta-type opioid receptor (Homo sapiens, UniProt P41143); assay: […]; type: functional
Chain of Delta-type opioid receptor (Homo sapiens, UniProt P41143) (P41143 whole entry): as the sequence (P41143 whole entry, looked up) above

[17] = target: Kappa-type opioid receptor (Homo sapiens, UniProt P41145); assay: […]; type: functional
Chain of Kappa-type opioid receptor (Homo sapiens, UniProt P41145) (P41145 whole entry): as the sequence (P41145 whole entry, looked up) above

Mu-type opioid receptor [18] = target: Mu-type opioid receptor (Homo sapiens, UniProt P35372); assay: […]; type: functional
Chain of Mu-type opioid receptor (Homo sapiens, UniProt P35372) (P35372 whole entry): as the sequence (P35372 whole entry, looked up) above

Cavia porcellus [19] = organism: Cavia porcellus; assay: Compound was tested for agonistic activity on the electrically stimulated guinea pig ileum (GPI); type: functional, organism-based
[20] = target: T1, Delta-type opioid receptor; assay: […]; type: functional; procedure, shortened: as §3

Chain of Kappa-type opioid receptor (Cavia porcellus) (P41144 whole entry): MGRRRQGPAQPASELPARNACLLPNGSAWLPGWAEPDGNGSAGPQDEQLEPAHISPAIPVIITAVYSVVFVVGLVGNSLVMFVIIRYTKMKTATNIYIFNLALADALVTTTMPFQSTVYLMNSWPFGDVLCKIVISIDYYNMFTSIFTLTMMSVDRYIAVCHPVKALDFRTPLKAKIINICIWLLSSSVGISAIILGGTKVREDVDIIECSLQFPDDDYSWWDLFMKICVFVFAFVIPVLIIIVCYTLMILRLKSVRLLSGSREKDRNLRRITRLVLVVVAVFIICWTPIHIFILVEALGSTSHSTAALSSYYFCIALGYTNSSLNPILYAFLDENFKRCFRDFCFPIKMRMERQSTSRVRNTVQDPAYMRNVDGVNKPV

| Compound | Max response (Cavia porcellus [1]) [%] | IC50 ratio [2] | IC50 ratio [3] | ED50 ratio [4] | ED50 ratio [5] | ED50 ratio [6] | ED50 ratio [7] | Max response (Mus musculus [8]) [%] | IC50 ratio (Mus musculus [9]) | pKi [10] | pKi (Mu-type opioid receptor [11]) | IC50 ratio [12] | IC50 ratio [13] | pKi [14] | pIC50 (Mus musculus [15]) | pKi [16] | pKi [17] | pKi (Mu-type opioid receptor [18]) | pIC50 (Cavia porcellus [19]) | pKi [20] | Ki [20] |
| --- | --- | --- | --- | --- | --- | --- | --- | --- | --- | --- | --- | --- | --- | --- | --- | --- | --- | --- | --- | --- | --- |
| CN1CCC23c4c5ccc(O)c4OC2C(=O)C2(Cc4cc6ccccc6cc4C2)C[C@@]3(O)C1C5 (stereo not given in full) | 13.4 | 1.2 | 0.58 | 0.9 | 3 | 2 | 1.5 | 57 | 1.1 | < 5.52 | 6.90 | 1 | 1 | 7.50 |  |  |  |  |  |  |  |
| O=C1/C(=C/c2ccccc2)C[C@@]2(O)[C@H]3Cc4ccc(O)c5c4[C@@]2(CCN3CC2CC2)[C@H]1O5 |  |  |  | 0.91 | 1.2 | 0.8 | 7.2 |  |  |  |  |  |  |  |  |  |  |  |  |  |  |
| O=C1C2Oc3c(O)ccc4c3C23CCN(CC2CC2)C(C4)[C@]3(O)CC12Cc1ccc3ccccc3c1C2 (stereo not given in full) | 13.9 | 1.7 | 1 |  |  |  |  | 14 | 25 |  |  | 14.7 | 25 |  |  |  |  |  |  |  |  |
| CN1CC[C@]23c4c5ccc(O)c4O[C@H]2C(=O)C2(Cc4ccccc4C2)C[C@@]3(O)[C@H]1C5 [SPIROINDANYLOXYMORPHONE] | 55 | 0.99 | 1.2 |  |  |  |  |  |  |  |  |  |  |  | 7.64 | 8.56 | < 5.52 | 7.84 |  |  |  |
| O=C1[C@@H]2Oc3c(O)ccc4c3[C@@]23CCN(CC2CC2)[C@H](C4)[C@]3(O)CC12Cc1ccccc1C2 | 16 |  |  |  |  |  |  | -8 | 130 |  |  |  |  |  |  | 9.60 | < 5.52 | 8.82 |  |  |  |
| COc1cccc2c1CC1(C2)C[C@@]2(O)C3Cc4ccc(O)c5c4C2(CCN3C)C(O5)C1=O (stereo not given in full) |  |  |  |  |  |  |  |  |  | < 5.52 | 8.03 |  |  |  | 7.57 |  |  |  | 6.83 | 8.26 |  |
| O=C1C2Oc3c(O)ccc4c3C23CCN(CC2CC2)C(C4)[C@]3(O)CC12Cc1cccc3cccc(c13)C2 (stereo not given in full) | 11.2 | 0.78 | 0.93 |  |  |  |  | 17.6 | 12.6 |  |  | 12.6 | 12.6 |  |  |  |  |  |  |  |  |
| COc1cccc2c1CC1(C2)C[C@@]2(O)C3Cc4ccc(O)c5c4C2(CCN3CC2CC2)C(O5)C1=O (stereo not given in full) | -4.5 | 2.4 | 6.2 | 4.3 | 3.4 | 2.5 | 5.6 | -18 | 85 | < 5.52 | 9.36 | 35 | 13.7 |  |  |  |  |  |  | 10.55 |  |
| COc1ccc2c(c1)CC1(C2)C[C@@]2(O)C3Cc4ccc(O)c5c4C2(CCN3CC2CC2)C(O5)C1=O (stereo not given in full) | -52 | 2.8 | 6.9 |  |  |  |  | 0.6 | 11.8 |  |  | 4.2 | 1.7 |  |  |  |  |  |  |  |  |
| O=C1C2Oc3c(O)ccc4c3C23CCN(CC2CC2)C(C4)[C@]3(O)CC12Cc1cc3ccccc3cc1C2 (stereo not given in full) | 52 | 0.24 | 3.4 | 1.5 | 0.8 | 0.8 | 4.4 | 4.9 | 48 | 5.99 | 8.11 | 48 | 14.1 |  |  |  |  |  |  |  | Non-competitive inhibition |

— ChEMBL document CHEMBL1130045, “7-Spiroindanyl derivatives of naltrexone and oxymorphone as selective ligands for delta opioid receptors” (J Med Chem, 1997)
